Yeast life ext = yeast lifespan extension; S. cerevisiae growth with nicotinamide, OD615; deaD strain in restrictive glucose medium; inhibition of the nicotinamide effect, % at 10 µM; 0.68% of 130,000 active; AID 775;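 active = inhibition above a set limit, placed 3 SD over the median of all compounds, cut at about 26% in these data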;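 also: 0% = nicotinamide-treated wells and 100% = cells grown without nicotinamide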
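System: DeaD-strain S. cerevisiae / Buffer or medium: CSMM-D, restrictive glucose (dextrose) synthetic minimal medium / Probe or stimulus: nicotinamide, 1.5 mM, co-present with compound / Compound: one concentration, 10 µM, DMSO 0.25% / Incubation: 48 h compound exposure at 30 °C, humidified / Technique: optical density (absorbance) at 615 nm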
MRP1 act = activates MRP-1. H69AR cells + doxorubicin, viability rescue, CellTiter-Glo. viability increase, % at 10 µM. AID 799. 0.61% of 140,000 active;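 active = viability gain under doxorubicin at or above a set limit, the compound median plus 3 SD, cut at about 4.7% in these data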;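 also: MRP-1 overexpressing cells given doxorubicin 25 µM after compound pretreatment; 18-22 h compound pretreatment then 72 h with doxorubicin before readout; 0% = doxorubicin-only wells and 100% = vehicle-treated cells without doxorubicin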
Yeast growth inh = reduces growth of yeast BB579 in restrictive medium. S. cerevisiae BB579 growth, OD615, 48 h. 0.51% of 140,000 active. inhibition, % at 10 µM;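 active = inhibition above a set limit, 3 SD over the mean compound inhibition, cut at about 44% in these data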
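Material: Saccharomyces cerevisiae DeaD strain BB579, replicative lifespan model yeast; buffer or medium: CSMM-D restrictive synthetic medium containing dextrose (glucose); compound: 10 µM single dose, DMSO 0.25%; timing: 48 h compound exposure at 30 °C after 4 h preincubation; signal: turbidity as optical density at 615 nm; benchmarks: positive control amphotericin B 10 µg/mL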
Phagocytosis inh = blocks phagocytosis by macrophages. inhibition, % at 5 µM. 0.07% of 110,000 active. J774A.1 macrophage IgG-bead phagocytosis, imaging;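 active = inhibition above the mean of the plate negative controls plus 5 SD, cut at about 13% in these data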;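 also: phagocytic index as fraction of beads internalized from green versus red external bead signal; plate controls were DMSO negative control for no effect and cytochalasin-D positive control for full effect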
MRP resist rev = compounds reversing MRP-mediated drug resistance | H69AR cells + 2 uM doxorubicin, CellTiter-Glo, 72 h | AID 602 | 0.04% of 85,000 active | differential viability (reversal), % at 10 µM;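 active = viability drop by adding the cancer drug above about 55%, with treated viability meeting a 40% cutoff, limit read from the data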;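 also: viability without doxorubicin minus viability with 2 µM doxorubicin for each compound; larger differential means the compound sensitizes cells more to doxorubicin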
sdo1 growth = sdo1-depleted yeast growth rescue; S. cerevisiae sdo1-depleted JHY4D growth rescue, OD600 30 h; stronger effect = higher value; pdr5 snq2 efflux-pump mutant strain; z-score at 10 µM; 0.21% of 140,000 active;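 active = z-score above 3 at both the 24 hr and the 30 hr optical density reads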;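 also: z-score against mean and SD of all compound wells on the same plate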
sdo1 rescue conf = SDO1-depleted yeast growth rescue confirmation; shares compounds with sdo1 growth; S. cerevisiae JHY4D (SDO1-depleted) growth rescue, OD600, 30 h; stronger effect = higher value; efflux-deficient strain, SNQ2 and PDR5 mutated; OD recovery (no concentration beside the values); 44% of 440 active; AID 949;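 active = yeast growth recovered at 30 hours, either rising with dose fitted slope above 0.001 or with average optical density gain above 0.07, some results past the limit were not filed as active; inactive = growth falling with dose or no effect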;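 also: gain in OD600 from 0 h to 30 h averaged across all seven doses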
Numbers without * were called inactive; / = not tested or not shown; [ ] = remark or other dose. Shown are actives, neighbours in structure and some others; about 2.1% of the full set was active somewhere.

SMILES | Yeast life ext | MRP1 act | Yeast growth inh | Phagocytosis inh | MRP resist rev | sdo1 growth | sdo1 rescue conf
O=S(=O)(CCSc1nc2ccccc2o1)c1nc2ccccc2s1 | 4 | -6 | -39 | -1 | -7 | -1.4 | /
CC(C)NC(=O)CSCc1cccc(Br)c1 | -7 | 1 | -57 | -1 | 2 | 5.2* | 0.064
N#Cc1ccc(-c2ccc(F)cc2)nc1SCC(=O)Nc1sc2c(c1C#N)CCC2 | -23 | -4 | -29 | -1 | / | 1.8 | 0.064
COc1cc(NC(=S)NC(=O)c2ccccc2F)ccc1NC(=O)c1ccco1 | 4 | -3 | -19 | -2 | / | 2.2 | 0.07
Cc1nn(-c2ccccc2)c(C)c1NC(=O)Cc1cccs1 | 2 | -2 | -9 | / | -6 | 0.7 | /
COc1ccc(/C=N/Nc2cc(C)nc(NS(=O)(=O)c3ccc(C)cc3)n2)cc1 | 2 | -4 | -18 | -4 | / | 0.88 | /
CC(=O)c1sc(NC(=O)c2cc3c(C)nn(-c4ccccc4)c3s2)nc1C | -4 | 0 | -38 | -3 | 8 | 4* | 0.11*
COC(=O)c1cc(C#N)c(NCc2ccccc2)nc1C | -15 | 0 | -4 | 2 | -4 | 14* | 0.087*
CCOC(=O)c1cccc(NC(=O)CSc2nnc(-c3ccoc3C)n2CCOC)c1 | -7 | -2 | -21 | -1 | / | 0.21 | /
CN(Cc1ccccc1)C(=S)Nc1ccc(OC(F)F)cc1 | -4 | 0 | 2 | -5 | / | 9.1* | 0.066
CC1(C)Cc2c(sc3c2C(=O)N(c2ccccc2)C2=NCCCN23)CO1 | -8 | -2 | -35 | -1 | -11 | -0.26 | /
COc1cccc(-n2c(CCn3nc(C)c([N+](=O)[O-])c3C)n[nH]c2=S)c1 | 2 | -2 | -35 | -8 | / | 3.2* | 0.038
COc1ccccc1NC(=O)c1nn(-c2cccc(C(F)(F)F)c2)ccc1=O | -25 | -2 | -45 | / | / | 7.2* | 0.045
O=C(NC(=S)Nc1ccccc1N1CCCC1)c1ccc(-c2cccc([N+](=O)[O-])c2)o1 | -13 | -2 | -25 | -1 | 22 | 0.47 | /
O=c1c2cnn(-c3ccccc3)c2ncn1Cc1ccccc1F | -9 | 1 | -16 | 0 | / | 9.5* | 0.039
Cc1ccc(-c2noc(CCC(=O)NCCN3CCN(Cc4ccccc4)CC3)n2)cc1 | -2 | -4 | -16 | 0 | 7 | 0.77 | /
CC1=C(C(=O)N2CCOCC2)C(c2cc(C)cs2)NC(=O)N1 (configuration not stated) | -2 | 0 | -18 | -5 | 5 | 0.48 | /
CCCN(CC(=O)Nc1cccc(Br)c1)CC(=O)Nc1ccc(F)c(F)c1F | -2 | -4 | -51 | -7 | / | -0.64 | /
N#Cc1nc(-c2cccc3ccccc23)oc1NCCN1CCCCC1 | -11 | -3 | -11 | 1 | -26 | 11* | 0.097*
O=C(CCc1nc2ccccc2c(=O)[nH]1)OCc1nnc(-c2ccccc2)o1 | -17 | 1 | -18 | 1 | -5 | -0.72 | /
Cc1ccc(CN2CCc3c(OCc4ccc(F)cc4)cccc3C2=O)cc1 | -6 | 1 | 1 | -9 | / | 0.69 | /
Cc1oc2cc(O)ccc2c(=O)c1-c1cnn(-c2ccccc2)c1 | -3 | 0 | -28 | / | / | 5* | 0.064
O=C(C1CCCCC1)N1CCN(C(=O)C2CCCCC2)CC1 | -16 | -2 | 7 | 2 | 5 | 11* | 0.041
COc1ccccc1OCc1ccc(C(=O)NCCN(C)C)o1 | -21 | -2 | -25 | / | 4 | 2.7 | 0.097*
O=C(c1cccn2c(=O)c3cc(Cl)ccc3nc12)N1CCOCC1 | -20 | 3 | -27 | -4 | 8 | 0.02 | /
SMILES | Yeast life ext | MRP1 act | Yeast growth inh | Phagocytosis inh | MRP resist rev | sdo1 growth | sdo1 rescue conf
Cc1cc2c(n1-c1ccc(C(N)=O)cc1)CC(C)(C)CC2=O | / | -2 | -17 | / | 5 | 0.68 | /
O=C(C(c1ccccc1)c1ccccc1)N(Cc1ccco1)C1CCS(=O)(=O)C1 (configuration not stated) | -9 | -4 | -36 | -2 | 16 | 16* | 0.089*
O=C(NCCNC(=O)c1cccs1)c1ccco1 | 4 | 1 | -5 | 0 | 26 | 0.94 | /
COc1ccc(NC(=O)C(c2ccc(OC)cc2)N(C)C(=O)c2cnccn2)cc1 (configuration not stated) | 4 | 0 | -48 | -2 | -11 | -0.48 | /
O=C(COC(=O)c1n[nH]c2ccccc12)NC(=O)NC12CC3CC(CC(C3)C1)C2 | -11 | -2 | -29 | 0 | -4 | 0.89 | /
CCN(CC)S(=O)(=O)c1cc(C(=O)Nc2ccncc2)ccc1Cl | -13 | -1 | -22 | / | -7 | 0.77 | /
Cc1c(/C=N\NC(=O)c2cccc(F)c2)cnn1C | 7 | -1 | -28 | -3 | / | 3.3* | 0.096*
Cc1[nH]nc2c1C(c1cccc(O)c1)C1=C(CC(C)(C)CC1=O)N2 (configuration not stated) | -12 | -2 | -26 | 0 | -31 | 0.55 | /
COc1ccc(-c2nnc(SCC(=O)Nc3ccccc3OC)o2)cc1 | / | -2 | 5 | / | 6 | 7.5* | 0.1*
Cc1ccc(N2CC(C(=O)Nc3ccc(N(C)C)cc3)CC2=O)cc1C (configuration not stated) | -10 | -1 | -7 | / | 3 | 0.01[10.7 µM] | /
Cc1nn(-c2ccccc2)c(C)c1C(=O)OCC(=O)N1c2ccccc2NC(=O)C1(C)C | -4 | -5 | -9 | 0 | 3 | 14* | 0.051
COCCNC(=O)C(=O)NCC1OCCN1C(=O)c1ccc(Cl)cc1 (configuration not stated) | 12 | -1 | 5 | / | / | 11* | 0.037
O=C(Nc1c(-c2ccccc2)nc2ccc(Cl)cn12)c1cccs1 | 6 | -2 | -32 | -4 | / | -0.76 | /
CCCCn1c(N)c(Sc2ccccc2)c(=O)[nH]c1=O | -4 | -1 | -10 | -2 | 4 | 0.62 | /
CCOc1nnc(C)c2c(C)n(-c3ccc(Cl)cc3)nc12 | -6 | -3 | -9 | / | / | 1 | /
Cc1nc(NC(=O)c2cccc(-c3cc4ccccc4oc3=O)c2)ccc1Br | 0 | 1 | -39 | -9 | / | -2 | /
Cc1cccc(C)c1NC(=S)N1CCC(N(C)CC2CCCO2)CC1 (configuration not stated) | -6 | -2 | -45 | -2 | 10 | 0.62 | /
Cc1cccc2c(SCC(=O)NCC3CCCO3)nc(-c3ccc(F)cc3)nc12 (configuration not stated) | 1 | -2 | -41 | / | / | 1.8 | 0.11*

High-throughput results from PubChem.
